Measurements published in ChEMBL document CHEMBL5058577, “EUbOPEN Chemogenomics Library 2 (Multiplex)” (2022).

System: HEK-293T
Experiment: Multiplex assay against HEK293T
Assay type: toxicity, cell-based
Conditions: human
Procedure, shortened: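 Hoechst33342, BioTracker Green Microtubule Cytoskeleton Dye, MitoTracker Red and Annexin V Alexa Fluor 680 were added to live cells at seeding, and imaging on a CQ1 microscope at 37°C and 5% CO2 followed compound addition. Gating by CellPathfinder machine learning separated cells into Hoechst high-intensity objects or normal cells, then normal cells into healthy, pyknosed or fragmented nuclei, then pyknosed cells into mitotic or apoptotic. Per cents of healthy-nucleus cells are reported for the tubulin, mitochondrial-mass and membrane-permeability phenotypes.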

[1] = 12 h, 1 µM, compound concentration 1 uM, replicate 1
[2] = 12 h, 1 µM, compound concentration 1 uM, replicate 2
[3] = 12 h, 10 µM, compound concentration 10 uM, replicate 1
[4] = 12 h, 10 µM, compound concentration 10 uM, replicate 2
[5] = 24 h, 1 µM, compound concentration 1 uM, replicate 1
[6] = 24 h, 1 µM, compound concentration 1 uM, replicate 2
[7] = 24 h, 10 µM, compound concentration 10 uM, replicate 1
[8] = 24 h, 10 µM, compound concentration 10 uM, replicate 2
[9] = 48 h, 1 µM, compound concentration 1 uM, replicate 1
[10] = 48 h, 1 µM, compound concentration 1 uM, replicate 2
[11] = 48 h, 10 µM, compound concentration 10 uM, replicate 1
[12] = 48 h, 10 µM, compound concentration 10 uM, replicate 2

CSCC[C@H](NC=O)C(=O)N[C@@H](CC(C)C)C(=O)N[C@@H](Cc1ccccc1)C(=O)O
Population Mitochondria Different-Phenotype (%) [1]: 47% | Population Tubulin-Different-Phenotype (%) [1]: 23% | Total Cell Count [1]: 466 | Population Apoptotic (%) [2]: 28% | Population Mitochondria Different-Phenotype (%) [2]: 57% | Population Mitotic Cells (%) [2]: 71% | Population Tubulin-Different-Phenotype (%) [2]: 16% | Total Cell Count [2]: 437 | Population Mitochondria Different-Phenotype (%) [3]: 52% | Population Tubulin-Different-Phenotype (%) [3]: 37% | Total Cell Count [3]: 366 | Population Apoptotic (%) [4]: 54% | Population Mitochondria Different-Phenotype (%) [4]: 64% | Population Mitotic Cells (%) [4]: 45% | Population Tubulin-Different-Phenotype (%) [4]: 31% | Total Cell Count [4]: 375 | Population Apoptotic (%) [5]: 21% | Population Mitochondria Different-Phenotype (%) [5]: 21% | Population Mitotic Cells (%) [5]: 78% | Population Tubulin-Different-Phenotype (%) [5]: 14% | Total Cell Count [5]: 679 | Population Mitochondria Different-Phenotype (%) [6]: 37% | Population Tubulin-Different-Phenotype (%) [6]: 12% | Total Cell Count [6]: 550 | Population Apoptotic (%) [7]: 25% | Population Mitochondria Different-Phenotype (%) [7]: 38% | Population Mitotic Cells (%) [7]: 75% | Population Tubulin-Different-Phenotype (%) [7]: 25% | Total Cell Count [7]: 479 | Population Apoptotic (%) [8]: 36% | Population Mitochondria Different-Phenotype (%) [8]: 53% | Population Mitotic Cells (%) [8]: 64% | Population Tubulin-Different-Phenotype (%) [8]: 22% | Total Cell Count [8]: 490 | Population Apoptotic (%) [9]: 29% | Population Mitochondria Different-Phenotype (%) [9]: 12% | Population Tubulin-Different-Phenotype (%) [9]: 12% | Total Cell Count [9]: 1154 | Population Apoptotic (%) [10]: 20% | Population Mitochondria Different-Phenotype (%) [10]: 17% | Population Mitotic Cells (%) [10]: 79% | Total Cell Count [10]: 838 | Population Apoptotic (%) [11]: 28% | Population Mitochondria Different-Phenotype (%) [11]: 24% | Population Mitotic Cells (%) [11]: 71% | Population Tubulin-Different-Phenotype (%) [11]: 12% | Total Cell Count [11]: 704 | Population Apoptotic (%) [12]: 36% | Population Mitochondria Different-Phenotype (%) [12]: 28% | Population Mitotic Cells (%) [12]: 63% | Population Tubulin-Different-Phenotype (%) [12]: 14% | Total Cell Count [12]: 674
